Screening results (PubChem)
A selection: hits, their analogues and other compounds. The true share with any hit is near 4.9%.
NPY1 pot ag: human NPY-Y1 potentiation or agonism, primary screen | NPY-Y1 expressing cells, potentiator/agonist activation | activation, % at 3.6 µM | hit rate 0.37% among 220,000 | AID 1304; in the data active = activation above about 33%, passing the limit was not always enough;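 note: cells stimulated with NPY at EC10 then isoproterenol at EC100; 0% = low agonist plus stimulus and 100% = saturating agonist plus stimulus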
Target sequence (P25929 whole entry, looked up): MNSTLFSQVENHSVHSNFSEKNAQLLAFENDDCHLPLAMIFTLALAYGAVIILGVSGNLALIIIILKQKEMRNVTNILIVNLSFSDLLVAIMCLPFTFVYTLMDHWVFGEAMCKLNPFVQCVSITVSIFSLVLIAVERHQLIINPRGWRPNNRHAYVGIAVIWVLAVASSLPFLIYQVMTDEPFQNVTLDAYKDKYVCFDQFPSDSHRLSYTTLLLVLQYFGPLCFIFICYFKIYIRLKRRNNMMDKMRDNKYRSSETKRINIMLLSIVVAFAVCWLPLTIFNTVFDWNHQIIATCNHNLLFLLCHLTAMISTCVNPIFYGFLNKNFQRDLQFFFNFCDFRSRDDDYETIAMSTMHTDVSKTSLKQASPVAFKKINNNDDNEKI
WT yeast gro inh: growth inhibition of WT yeast, mitochondrial fusion screen. mitochondrial fusion phenotypic screen, WT strain. inhibition, % at 10 µM. hit rate 2.1% among 190,000. AID 1362; in the data active = inhibition above about 58%; tested in S. cerevisiae
NPY-Y2 PAM-ag: human NPY-Y2 potentiation or agonism, primary screen. activation, % at 3.6 µM. cells expressing NPY-Y2, potentiator/agonist read-out. hit rate 0.45% among 220,000; in the data active = activation above about 27%;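 note: cells stimulated with NPY near EC25 plus isoproterenol at EC100; 0% = vehicle plus submaximal agonist and 100% = vehicle plus saturating agonist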
NPY Y2 blocker: antagonists of human neuropeptide Y receptor Y2 | hit rate 0.99% among 140,000 | P49146 | NPY-Y2 expressing cells, antagonist mode | inhibition, % at 2.7 µM;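 note: 0% = vehicle with agonist challenge and 100% = reference antagonist with challenge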
RAM network inh: blocks the yeast RAM network | S. cerevisiae dse1pr::URA3 reporter, 5-FOA growth OD615, 2 d; analog-sensitive cbk1-as2 kinase mutant strain | inhibition, % at 50 µM | hit rate 1.8% among 190,000;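 active = inhibition above a set limit, 3 SD over mean compound inhibition, cut at about 8.4% in these data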;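 note: 0% = DMSO-only wells with no growth and 100% = 10 µM 1-NA-PP1 full growth; inhibition rescues growth on 5-FOA so higher OD means more RAM inhibition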
NPY Y1 blocker: antagonists of human neuropeptide Y receptor Y1; inhibition, % at 3.6 µM; AID 1040; HEK293-CNG Y1 cells, membrane potential fluorescence; NPY at EC95, then isoproterenol; P25929; hit rate 1% among 200,000;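 active = inhibition above the campaign mean inhibition of all tested compounds plus 3 SD, cut at about 20% in these data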;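 note: 0% = DMSO wells given NPY plus isoproterenol and 100% = isoproterenol alone without NPY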
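Test system – HEK293 Y1/CNG channel cell line · Also added – NPY agonist 25 nM, then isoproterenol 1 µM plus Ro 20-1724 25 µM · Compound dosing – one concentration, 3.6 µM, in 0.4% DMSO · Schedule – compound incubation 1 h at room temperature, readout 45 min post-stimulation · Technique – fluorescence, membrane potential probe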
NPY1 antag conf: confirmation of human neuropeptide Y receptor Y1 antagonists. shares compounds with NPY Y1 blocker. HEK293-CNG NPY-Y1, membrane potential fluorescence, cAMP; NPY challenge against isoproterenol-raised cAMP. inhibition, % at 3.6 µM. hit rate 21% among 1,200; in the data active = inhibition above about 20%;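 note: 0% = vehicle with agonist plus stimulus and 100% = stimulus alone without agonist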
NPY2 antag ctr: antagonizes human NPY-Y2, counter-screen to NPY-Y1 antagonists; shares compounds with NPY Y1 blocker; HEK293 NPY-Y2 CNG membrane potential fluorescence, antagonism; cells given NPY, then isoproterenol; inhibition, % at 3.6 µM; hit rate 28% among 1,200; AID 1255;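 note: 0% = DMSO with agonist challenge and 100% = reference antagonist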
* marks the source's active call; other numbers are inactive results; . = no result shown; ! = not active in a repeat. Cut-off read from the data, not from the text of the source, unless noted: active = inhibition above about 17%; inactive = the rest.

SMILES | NPY1 pot ag | WT yeast gro inh | NPY-Y2 PAM-ag | NPY Y2 blocker | RAM network inh | NPY Y1 blocker | NPY1 antag conf | NPY2 antag ctr
O=Cc1cc2ccccc2nc1SCc1ccc(Cl)cc1 | 9 | 19 | -13 | 2 | 7 | 26* | -5 | 7
CC1CC(C)CN(C(=O)c2ccc(CNc3c(N4CCCC4)c(=O)c3=O)cc2)C1 (configuration not stated) | 3 | . | 1 | . | . | . | . | .
CC1(C)C2CCC1(C)C(OCC[N+](C)(C)CC(=O)OC1CCCCC1)C2 (configuration not stated) | -47 | 26 | 2 | 2 | 1 | 24* | 10 | 14
CCN1C(=O)c2ccc(C(=O)NCc3ccc4c(c3)OCO4)cc2C1=O | -25 | 2 | -5 | 3 | 3 | 26* | 5 | 8
COc1ccc(N(C)S(=O)(=O)c2ccc(Cl)c(C(=O)NCCc3ccc(Cl)cc3)c2)cc1 | 5 | 33 | 5 | . | 8 | 29* | 9 | 10
CCCCCc1ccc(OCCOCCn2c[n+](C)c3ccccc32)c(CCCCC)c1 | -38 | 96* | -4 | . | -2 | 35* | 42* | 23*
N=c1c2c(-c3ccccc3)c(-c3ccccc3)n(Cc3ccco3)c2ncn1CCCN1CCOCC1 | -36 | 7 | -8 | . | 0 | 56* | 44* | 39*
COc1ccc(-c2nc3ccccn3c2CN2CCN(c3ccccc3F)CC2)cc1 | -71 | 82* | -6 | . | 1 | 30* | 27* | 21*
COc1ccccc1NC(=O)c1oc2ccc(C)cc2c1C | -41 | . | -17 | 12 | -1 | 22* | 7 | 16
O=C(Nc1ccc2nc(-c3ccc(Br)o3)[nH]c2c1)c1cccs1 | -14 | -6 | -19 | 6 | 0 | 21* | 2 | 8
O=C(Nc1cccnc1)c1cc(-c2ccccc2)on1 | -16 | -3 | -19 | 6 | -1 | 4 | . | .
Cc1ccc(N(CC(=O)N2CCCCC2)S(=O)(=O)c2ccc(C)cc2)cc1 | 15 | 15 | -12 | . | 1 | 1 | . | .
Cn1c(=O)oc2cc(S(=O)(=O)N3CCC(C(=O)N4CCN(c5ccccc5)CC4)CC3)ccc21 | 14 | 4 | 13 | 0 | 5 | 5 | . | .
Cc1cc(C)c2nc(/N=C(\N)NC(=O)c3ccccc3)nc(C)c2c1 | -32 | . | -10 | . | . | . | . | .
Cc1n[nH]c(C)c1CCN(C)Cc1cn(C)nc1-c1ccc2c(c1)OCCO2 | -5 | -11 | -12 | . | 0 | 1 | . | .
Cn1c(=O)c(C(=O)Nc2ccccn2)c(O)c2ccccc21 | 2 | 5 | 7 | 2 | 1 | -2 | . | .
CS(=O)(=O)N1CCN(c2ncnc3c2cnn3-c2ccccc2)CC1 | 9 | -19 | -4 | . | 1 | 4 | . | .
Cc1cccc(NC(=S)NC(=O)c2cc(-c3ccccc3)nc3ccccc23)c1 | -14 | -1 | -3 | 8 | 6 | 21* | 16 | 20*
Cc1nn(-c2ccccc2)c(Oc2ccc(F)cc2)c1/C=N/n1cnnc1 | 0 | -7 | 4 | 4 | 1 | 20* | 5 | 1
O=C1c2ccccc2NC(c2ccc(O)cc2)N1Cc1ccco1 (configuration not stated) | 11 | 1 | 2 | -1 | 0 | -1 | . | .
CC(C)n1cc(NC(=O)c2cc(-c3ccccc3)on2)cn1 | -33 | 24 | -27 | 9 | 1 | 24* | 5 | 14
O=C(NNC(=O)c1ccncc1)Nc1cccc([N+](=O)[O-])c1 | -7 | 0 | -8 | . | -1 | -3 | . | .
NC(=O)C1(N2CCCCC2)CCN(CC(=O)Nc2cc(Cl)ccc2Cl)CC1 | -21 | -15 | -13 | 1 | 3 | -4 | . | .
COc1cccc(N/C(SC)=C(/C#N)C(=O)NCc2cccs2)c1 | -19 | 24 | -17 | . | 6 | 2 | . | .
COc1ccc(C)cc1NC(=O)COC(=O)c1c(C)noc1C | -5 | 54 | 0 | 1 | 6 | 3 | . | .
SMILES | NPY1 pot ag | WT yeast gro inh | NPY-Y2 PAM-ag | NPY Y2 blocker | RAM network inh | NPY Y1 blocker | NPY1 antag conf | NPY2 antag ctr
CN(C)CCn1c(=N)n(CC(O)c2ccc(Cl)c(Cl)c2)c2ccccc21 (configuration not stated) | -16 | 1 | -33 | . | 0 | 23* | 16 | 29*
Cc1cc2cc(C)c(SCC(=O)NCc3ccco3)nc2cc1C | -9 | -17 | -15 | . | 7 | 9 | . | .
S=C(c1ccc(-c2ccc(Cl)c(Cl)c2)o1)N1CCOCC1 | 8 | 24 | 7 | 3 | 6 | 2 | . | .
CCOc1ccccc1CN1CCN(Cc2cccc3nonc23)CC1CCO (configuration not stated) | 19 | -12 | 1 | . | 0 | 29* | 3 | 6
CCOC(=O)C1(CCOc2ccccc2)CCN(Cc2cccn2-c2ncccn2)CC1 | -10 | 9 | -25 | . | 2 | 25* | 11 | 12
CCOC(=O)C1CCN(S(=O)(=O)c2cnc[nH]2)CC1 | 12 | -6 | 11 | 0 | 1 | 2 | . | .
Cc1ccc(-n2cc(CNCCc3ncc(C)[nH]3)c(-c3ccc(F)cc3)n2)cc1 | -29 | 49 | -21 | . | 0 | 27* | 12 | 25*
CCOC(=O)c1c(NC(C)=O)sc2c(OCC(O)CN(CC)CC)c(Br)ccc12 (configuration not stated) | -181 | 10 | -82 | . | 0 | 80* | 104* | 117*
Cc1nc2cc(N3CCCCC3)c(NC(=O)c3cccnc3)cc2c(=O)n1Cc1ccccc1 | -77 | -12 | -26 | 6 | 4 | 23* | 8 | 9
CCOC(=O)c1cc(-c2cccs2)nc2c1c(C)nn2-c1ccccn1 | -27 | 69* | -22 | . | 1 | 62* | 47* | 22*
CCCCCNC(=O)Cc1cc(=O)[nH]c(=O)[nH]1 | 5 | 2 | -7 | 8 | 3 | 5 | . | .
OCC1(CCc2ccccc2)CCN(Cc2cc(F)ccc2-n2cccn2)CC1 | -12 | 3 | -20 | . | 2 | 23* | 14 | 11
Cc1cccc(NC(=O)NNC(=O)c2cc3ccccc3cc2O)c1C | -21 | 11 | -5 | . | 1 | 24* | 15 | 13
CC1CCCCN1C(=O)c1cc(-c2ccc(Cl)c(Cl)c2)on1 (configuration not stated) | 7 | 29 | -7 | 6 | 3 | 15 | . | .
CCOC(=O)C[N+](C)(C)CCOC1CC2CCC1(C)C2(C)C (configuration not stated) | -28 | 2 | -7 | . | 1 | 24* | 10 | 6
CCCCCCC(=O)Nc1nc(C)c(-c2csc(Nc3ccc(Cl)cc3)n2)s1 | 10 | -4 | -9 | 5 | 4 | 25* | 15 | 4
CCOP(=O)(c1ccccc1)C1(C#N)CC1 (configuration not stated) | 1 | -3 | 5 | . | 2 | -2 | . | .
